Test results as given in PubChem BioAssay AID624467 (The Scripps Research Institute Molecular Screening Center, 2012).
Hit rate of the full screen: of about 360,000 compounds, about 3,600 (1%) were called active. Many of the other results were omitted from the sample, so actives are more common in it than they were. Unmarked numbers belong to inactive results.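 Rule for the calls: active = activation above the mean activation of all test compounds in the run plus 3 SD (cut at about 38% in these data); inactive = the rest.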

Target: Trace amine-associated receptor 1 (Homo sapiens) (UniProt Q96RJ0)
Sequence (Q96RJ0 whole entry, looked up): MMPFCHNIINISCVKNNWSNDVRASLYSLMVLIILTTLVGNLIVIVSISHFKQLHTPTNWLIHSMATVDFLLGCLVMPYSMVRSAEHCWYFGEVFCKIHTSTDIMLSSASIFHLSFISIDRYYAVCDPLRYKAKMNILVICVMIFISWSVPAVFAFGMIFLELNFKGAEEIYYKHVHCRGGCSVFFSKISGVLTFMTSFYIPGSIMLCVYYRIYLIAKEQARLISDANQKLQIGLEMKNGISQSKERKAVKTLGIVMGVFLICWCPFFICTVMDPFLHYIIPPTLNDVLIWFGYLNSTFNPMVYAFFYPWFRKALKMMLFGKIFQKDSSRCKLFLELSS
Test: activators of TAAR1 calcium mobilization – Fluo-8 calcium fluorescence, CHO RD-HGA16 cells, primary screen (AID 624467)
Conditions: CHO RD-HGA16 TAAR1, Fluo-8 calcium fluorescence; at 3 µM; active compounds read high; vehicle wells 0%, saturating PEA agonist 100%
How it was run: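 Test system: RD-HGA16 (CHO) cells co-expressing Gα16 and hTAAR1 / Benchmarks: DMSO vehicle as 0%, PEA at EC100 as 100% / Repeats: no replicates (n 1) / Measure: % activation from peak over basal fluorescence ratio, DMSO-to-PEA scaled / Timing: 17-24 h plating, Fluo-8 75 min 37 °C, 30 min RT / Technique: kinetic Fluo-8 calcium fluorescence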

| Compound | activation |
| --- | --- |
| CC1(C)CC(=O)C(C=NCCC2=CCCCC2)=C(O)C1 | 20.1% |
| COC(=O)c1ccc2nc(-c3ccc(OC)c(OC)c3)c(Cc3ccccc3)n2c1 | -2.01% |
| C=CCN1C(=NC(=O)COc2ccccc2)SC2CS(=O)(=O)CC21 (stereo unspecified) | 2.44% |
| O=C(OCCOc1ccccc1F)c1cc(S(=O)(=O)N2CCOCC2)ccc1F | 3.93% |
| O=c1[nH]c(-c2ccccc2)cn1C1CCN(Cc2ccc(-c3nc4ccc(F)cc4nc3-c3ccccc3)cc2)CC1 | 2.82% |
| OC(c1ccccc1)(c1ccccc1)C1CCN(CCCOc2ccccc2)CC1 | 23.6% |
| COc1ccc(N(C)C(=O)C2CCN(S(=O)(=O)c3cccc4nsnc34)CC2)cc1 | 2.99% |
| Cc1ccc2cc(C)c(N3CCC(C)CC3)nc2c1 | 17.1% |
| Cc1nc2c(OCc3ccc(Cl)cc3)cccn2c1N(C)Cc1cccs1 | 0.87% |
| Cc1ccccc1N/C(SCc1ccc(Cl)cc1)=C(/C#N)C(N)=O | 6.27% |
| Cn1nc(C(F)(F)F)c(C(=O)Nc2cccc(C(F)(F)F)c2)c1SCc1ccc(Cl)cc1 | 11% |
| CCCCn1c(N)c(N(CC(C)C)C(=O)C2CSC3(C)CCC(=O)N23)c(=O)[nH]c1=O (stereo unspecified) | 4.3% |
| O=S(=O)(c1ccc(Br)c2ccccc12)N1CCOCC1 | 3.96% |
| CCCOc1ccc(-c2c(C(=O)N/N=C/c3ccco3)nnn2-c2nonc2N)cc1 | 74.1% (active) |
| COc1ccccc1N(CC(=O)NC1CCCC1)C(=O)C1(C)CC(=O)N=C2C=CC(C)=CN21 (stereo unspecified) | 2.01% |
| COC(=O)[C@]12C[C@H](CC(=O)NCc3ccc(OC)c(OC)c3)C(=O)N(Cc3ccccc3)C1=C[C@H](C(C)C)O[C@@H]2C1CC1 | -0.82% |
| OC(c1ccccc1)(c1ccccc1)C1CCN(CCCOc2ccc(-c3ccsc3)cc2)CC1 | 35.3% |
| O=c1cnnc(Nc2ccccc2)[nH]1 | 53% (active) |
| O=C1CC(c2ccccc2)C(c2ccccc2)=NN1 (stereo unspecified) | 2.78% |
| CC(=O)Oc1ccc(Cn2c(C)c(C(=O)NCc3ccc(C#N)cc3)sc2=O)cc1 | 140% (active) |
| CCc1ccc(NC(=O)Nc2ccncc2)cc1 | 30.2% |
| CCc1ccc(NC(=O)N2CCc3ccccc3C2)cc1 | 31% |
| COc1ccc(NC(=O)COC(=O)Cn2c(C)nc3ccccc32)cc1OC | 8.05% |

| Compound | activation |
| --- | --- |
| Cc1ccc(NC(=S)Nc2ncccc2C)c(C)c1 | -3.17% |
| O=C(O)/C=C/c1ccc(S(=O)(=O)N2CCCCCC2)cc1 | 4.85% |
| CCc1c(-c2ccc(F)cc2)ncn1Cc1cccc(-c2ccccc2)c1 | 0.6% |
| O=C(Nc1ccc(F)cc1)Nc1nnc([C@H]2C[C@H](O)[C@@H](CO)O2)s1 | 45% (active) |
| O=[N+]([O-])c1ccccc1OCCCCN1CCCCC1 | 7.82% |
| O=C(O)C1C2C=CC(O2)C1C(=O)Nc1ccccn1 (stereo unspecified) | 2.36% |
| NS(=O)(=O)c1ccc(CCNC(=O)NC2CCCCC2)cc1 | 1.51% |
| CCCc1ccc(OCC(=O)NNC(=S)NC(=O)c2ccco2)cc1 | 83.4% (active) |
| NC(=O)C1CCN(C(=O)c2cn(-c3ccccc3)nc2-c2cccnc2)CC1 | 1.55% |
| Cc1ccc2nc(CN(C)C(=O)[C@@H](Cc3ccccc3)NC(=O)[C@H]3O[C@@H](n4ccc(=O)[nH]c4=O)[C@H](O)[C@@H]3O)[nH]c2c1 | 1.15% |
| Cn1nnc(NC(=S)NC(=O)c2ccccc2)n1 | 0.43% |
| CC(=O)C(CC(=O)N1CCCC1)C(=O)Nc1ccc(Cl)cc1 (stereo unspecified) | 7.47% |
| COc1ccc(NC(=O)C2(C)Cc3c(-c4ccc(C(N)=O)cc4)ccnc3O2)cc1 (stereo unspecified) | 1.37% |
| COCCn1nnnc1C(c1cc2ccc(OC)cc2[nH]c1=O)N1CCc2ccccc2C1 (stereo unspecified) | 5.6% |
| Cc1cc(C)c([N+](=O)[O-])cc1-c1ccc(/C=N/NC(=O)c2nonc2N)o1 | 41% (active) |
| CCCCCC(=O)NC(=S)NNC(=O)c1ccc([N+](=O)[O-])cc1 | 71.7% (active) |
| N#Cc1ccc(-c2nc3cc(C#N)c(C#N)cc3nc2-c2ccccc2)cc1C#N | 2.52% |
| O=C(Nc1n[nH]c(C(F)(F)F)n1)c1cccs1 | -0.13% |
| O=C(NN=Cc1ccccc1O)NN=Cc1ccccc1O | 43.2% (active) |
| S=C(NCCc1ccccc1)N1CCn2cccc2C1c1ccncc1 (stereo unspecified) | 96.1% (active) |
| O=C(c1cc(-c2cccc(O)c2)on1)N1CCc2ccccc2C1 | 31.8% |
| CC(=O)NC(=S)NNC(=O)c1ccc(Br)cc1 | 6.34% |
| CC1(Oc2ccccc2-c2ccno2)CCN(Cc2ccc(-c3ccccc3)o2)C1 (stereo unspecified) | 1.77% |

| Compound | activation |
| --- | --- |
| COc1ccc(C(=O)OCC(=O)NCC2CCCO2)cc1[N+](=O)[O-] (stereo unspecified) | -0.84% |
| CCOC(=O)C1CCN(S(=O)(=O)c2ccc3c(c2)N(C(C)=O)CCO3)CC1 | -0.05% |
| Cc1cc(C)n(CCNS(=O)(=O)c2ccc(Cl)cc2)n1 | 2.21% |
| O=C(NCCc1ccc(Cl)cc1)C1CCCN1C(=O)NCc1ccccc1 (stereo unspecified) | -0.77% |
| COC(=O)C1=C(C)N(Cc2ccc(F)cc2)C(=S)NC1c1cccc(Cl)c1 (stereo unspecified) | -0.89% |
| O=Cc1c(NCCCN2CCCC2=O)c2ccccc2[nH]c1=O | 1.42% |
| CCC(c1nnnn1C1CCCC1)N(Cc1cccs1)Cc1cc2cccc(C)c2[nH]c1=O (stereo unspecified) | 2.02% |
| COC1=CCC2([N+](=O)[O-])CN(CC(=O)O)CC1([N+](=O)[O-])C2 (stereo unspecified) | 1.51% |
| COCCn1c(SC(C)C(=O)NC2CC2)nnc1-c1cccc(C)c1 (stereo unspecified) | 3.19% |
| Nc1ncnc2c1ncn2C1OC(CO)CC1O (stereo unspecified) | 1.93% |
| S=C(Nc1ccc(Br)cc1Cl)NC1CCN(Cc2ccccc2)CC1 | 18% |
| CCCOc1ccc(F)cc1-c1cc(C(=O)NCc2ccc(F)cc2)[nH]n1 | 3.61% |
| COc1cccc(CC(=O)N2CCN(C(=O)C(=O)c3cccc(C(F)(F)F)c3)CC2)c1 | -0.34% |
| O=S(=O)(Cc1cc(Sc2ccccc2)nc(-c2ccccc2)n1)c1ccccc1 | 11.3% |
| CN(c1cccc(NC(=O)c2ccc(CN3CCc4ccccc4C3)cc2)c1)S(C)(=O)=O | 7.79% |
| CCN(CC)c1ccc2oc(=O)c(C)nc2c1 | 81% (active) |
| Cc1ccc(N2C(=O)CC(NCc3ccc4c(c3)OCO4)C2=O)cc1Cl (stereo unspecified) | 1.12% |
| O=C(COC(=O)c1cc(-c2cccs2)nn1-c1ccccc1)Nc1cc([N+](=O)[O-])ccc1Cl | 7.58% |
| O=C(CSc1nc(-c2ccco2)cc(C(F)(F)F)n1)N1CCc2ccccc2C1 | 19.4% |
| CCOc1ccc(NC(=O)N2CC=C(n3c(=O)[nH]c4ccccc43)CC2)cc1 | 15.9% |
| Cc1c(CNCCc2ccccc2)c(C(=O)O)c(C)n1-c1ccccc1 | 78.1% (active) |
| COc1ccc2c(c1)C(=O)CC(c1ccccc1)O2 (stereo unspecified) | 5.95% |
| COc1cccc(CNc2nc(NCc3ccccc3OC)nc3ccsc23)c1 | 3.04% |

| Compound | activation |
| --- | --- |
| C[C@@H]1CN([C@@H](C)CO)S(=O)(=O)c2ccc(C#Cc3cccc(F)c3)cc2O[C@H]1CN(C)S(=O)(=O)c1cn(C)cn1 | 20.9% |
| CCc1c(-c2ccccc2OC)ncn1CCc1ccccc1OC | 53% (active) |
| Cc1cc(N2CCN(C(=O)OC(C)(C)C)C[C@H]2C)ccc1N1CCN(Cc2ccccc2)[C@H](C)C1 | 0.58% |
| COc1ccc(CCNC(=O)C(=O)NCC2OCCN2S(=O)(=O)c2cccs2)cc1OC (stereo unspecified) | 1.17% |
| Cc1ccc(Sc2cc(N3CCOCC3)nc(-c3ccccc3)n2)cc1 | 48.2% (active) |
| Nc1nnn(CC(=O)N/N=C/c2ccccc2)n1 | 43.3% (active) |
| NS(=O)(=O)c1ccc(NC(=S)Nc2ccc(Br)c(Cl)c2)cc1 | 42.6% (active) |
| Nc1cccc2c1C(=O)N(Cc1nnc(-c3ccccc3Br)o1)C2=O | 75.4% (active) |
| CSc1ccc(CCNC(=O)C2CCN(c3nnc(-n4cccc4)s3)CC2)cc1 | -0.88% |
| O=C1CCN(CCc2ccccc2)CCN1CCOc1ccccc1 | 19.8% |
| COC(=O)C1=C(C)N(Cc2ccc(C(F)(F)F)cc2)C(=NCc2ccccc2)NC1c1ccccc1C(F)(F)F (stereo unspecified) | 5.43% |
| COc1ccc(NC(=S)N2CCc3cc(OC)c(OC)cc3C2)cc1 | 2.44% |
| CCCCCc1c(-c2ccc(OC)c(OC)c2)ncn1CCc1ccccc1OC | 60.6% (active) |
| Cc1cc(C)c(S(=O)(=O)N2CCC(C(=O)OCc3c(C)noc3C)CC2)c(C)c1 | 5.51% |
| CCc1ccc(-c2nn(-c3ccccc3)cc2CSC(=N)N)cc1 | 99.3% (active) |
| CCn1cc(CN2CCC(C(=O)Nc3cccc(-c4cccc(Cl)c4)c3)CC2)cn1 | 16.6% |
| CC1CCCCN1C(=S)NCc1ccccc1 (stereo unspecified) | 5.09% |
| CC(=O)c1ccc(Nc2nc(C(N)c3ccccc3)cs2)cc1 (stereo unspecified) | 4.52% |
| Cc1nc2ccccc2c(C)c1C(=O)c1ccc(F)cc1 | 12.1% |
| Cc1cccc(C)c1NC(=O)N1CC(C)OC(C)C1 (stereo unspecified) | 41.9% (active) |
| Fc1ccc(-n2c(Cc3ccccc3)nnc2SCc2nc(-c3ccc(Cl)cc3)no2)cc1 | 2.7% |
| OC[C@H]1O[C@@H](c2nc(-c3nc(-c4ccc(F)cc4)no3)cs2)[C@H](O)[C@@H](O)[C@H]1O | 0.88% |
